Data as given in the RNAGym collection of RNA variant scans (doi:10.1126/science.aae0568).
Fewer inactive variants are shown than the library holds.

B1: tRNA (parent)
chain: GUUCCGUUGGCGUAAUGGUAACGCGUCUCCCUCCUAAGGAGAAGACUGCGGGUUCGAGUCCCGUACGGAACG

Variants of: B1
Experiment: yeast fitness relative to wild type (ratio to wild type); higher = fitter; tRNA-Arg(CCU), competitive growth, 37 C, YPD
Outline: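 Gene amplicons from the start population and from each of six end populations were read by 100-nucleotide paired-end sequencing. Those end populations came from pooled Saccharomyces cerevisiae strains carrying tRNA-Arg(CCU) gene variants at the native locus, competed in YPD at 37°C for 24 hours. Fitness relative to wild type was worked out from changes in genotype frequencies. Genotypes needed ≥ 100 starting reads, and estimates < 0.5 were set to 0.5.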

| Variant | yeast fitness |
| --- | --- |
| GUACCGUUGGAGUAAUGGUAACGCGUCUCCCUUCUAAGGAGAAGACUGCGGGUUCGAGUCCCGUACGCAACG [U3A C11A C33U G68C] | ≤ 0.5 |
| GUAACGUCGGCGUAAUGGUAACGCGUCUGCCUCCUACGGAGAAGACUGCGGGUUCGAGUCCUGUACGGAUCG [U3A C4A U8C C29G A37C C62U A70U] | ≤ 0.5 |
| GUACCGUUGGCGUAAUGGUAAGGCGUCUUCCUCCUAAGGAGAAGACUGCGGGUUCGAGUCCCAUACGGAACG [U3A C22G C29U G63A] | ≤ 0.5 |
| GUACCGUUGGGAUAAUGGUAAUGCGUCUCCCUCCUAAGAAGAAGACUGCGGGUUCGAGUCCCGUGCGGAACG [U3A C11G G12A C22U G39A A65G] | ≤ 0.5 |
| GUACCGUUGGGGUAAUGGUAACGCGUCUCCCUCCUAAGGAGAAGACUGCGGGUUCGAGUCCCGUACGGAACG [U3A C11G] | 0.643 |
| GUACCGUUGGAGUAAUGGUAACGCGUCUCCCUCCUAAGGAGAAGACUGCGGGUUCGAGUCCCGUACGGAACG [U3A C11A] | 0.607 |
| GUAGCGUUGGCGUAAUGGUAACGCGUCUCCCUCCUAAGGAGAGGACCGCGGGUUCGAGUCCCGUACGGAACG [U3A C4G A43G U47C] | ≤ 0.5 |
| GUACAGUUGGCGUAAUGGUAACGCGUCUCCCUGUUAAGGAGAAGACUGCGGGUUCGAGUCGCGUACGGAACG [U3A C5A C33G C34U C61G] | ≤ 0.5 |
| GUAUUGUUGGCGUAAUGGUAACGCGUCUCCCUCCUAAGGAGAAGACUCAGGGUUCGAGUCCCGUACCGAUCG [U3A C4U C5U G48C C49A G67C A70U] | 0.663 |
| GUACUGUUGGCGUAAUGGUAAGGCGUCUCCCUCGUAGGGAGAAGACUGCGGGUUCGAGUCCCGUGCGGAACG [U3A C5U C22G C34G A37G A65G] | ≤ 0.5 |
| GUACCGUUGGUGUAAUGGUAACGCGUCUCCCUCCUAAGGAGAAGACUGCGGGUUGGAGUCCCGUCCGGAACG [U3A C11U C55G A65C] | ≤ 0.5 |
| GUAUCGUUGGCGUAAUGGUAACGCCUCUCCCUCCUAAGGAGAAGACUGCGGGUUCGAGUCCCCUACGGAACG [U3A C4U G25C G63C] | ≤ 0.5 |
| GUACCGUUGGUGUAAUGGUGACGCGUCUCCCUCCUAAGGAGAAGACUGCGGGUUCGAGUCCCGUACGGAACG [U3A C11U A20G] | 0.654 |
| GUACCGUUGGCGUAAUGGUAAGGCGUGUCCCUCCUAAGGAGAAGACUGCGGGUUCGAGCCCUGUACGUAACG [U3A C22G C27G U59C C62U G68U] | ≤ 0.5 |
| GUACACUUGGCGUAGAGGUAACGCGUCUCCCUCCUAAGGAGAAGACUGCGGGUUCGAGUCCCGUACUGAACG [U3A C5A G6C A15G U16A G67U] | ≤ 0.5 |
| GUACGGUUGGCGGAAUGGUAACGCGUCUCCCUCCUAAGCAGAAGACUGCGGGUUCGAGUCCCGUACGGACCG [U3A C5G U13G G39C A70C] | ≤ 0.5 |
| GUACGGUUGGCGUAAUGGUAACGAGUCUCUCUCCUAAGGAGAAGACUGCGGGUUCGAGUCCCGUACGGAGCG [U3A C5G C24A C30U A70G] | ≤ 0.5 |
| GUAGCGUUGGCGUAAUGGUAACGCGUCUCCCUCCUAAGGAGAAGACUGCGGGUUCGAGUCCUGUACGGACCG [U3A C4G C62U A70C] | 0.754 |
| GUAUCGAUGGCAUAAUGGUAACGCGUCUCGCUCCUAAGGAGAAGACUGCGGGUUCGAGUCCCGUACGGAACG [U3A C4U U7A G12A C30G] | ≤ 0.5 |

| Variant | yeast fitness |
| --- | --- |
| GUAUCGUUGGCGAAAUGGUAACGCGUCUCCCUCCUAAGGAGAAGACUGCGAGUUCGAGUCCCGUACGGAACG [U3A C4U U13A G51A] | ≤ 0.5 |
| GUAGCGUAGGCGUAAUGGUAACGCGUCUCCCUCCUAAGGAGAAGACUGGGGGUUCGAGUCCCGUACGGAACG [U3A C4G U8A C49G] | ≤ 0.5 |
| GUACCGUUGGGGUCAUGGUAACGCGUCUCCCUCCUAAGGAGAAGACUGCGGGUUCGAGUCCUGUACCGAACG [U3A C11G A14C C62U G67C] | ≤ 0.5 |
| GUACCGUUGGCGUAAUGGUAACGAGUCUCCCUCCUAAGGAGAAGACUGCGGGUUCGAGUCCCAAACGGAACG [U3A C24A G63A U64A] | ≤ 0.5 |
| GUACCGUUGGGGUAAUGGUAACGCGUCUCCCUCCUAAGGACAAGACUGCGGGUUCGACUCCCGUACGGAACG [U3A C11G G41C G58C] | 0.733 |
| GUAUCGAUGGCGUAAUGGUAACGUGUCUCCCUCCUAAGGAGAAGACUGCGGGUUCGAGUCAGGUGCGGAACG [U3A C4U U7A C24U C61A C62G A65G] | ≤ 0.5 |
| GUACCGUUGGCGUAAUGGUAACGAGUCUCUCUCCUAAGGAGAAGACUGCGGGUUCGAGUCCUGUACGGAACG [U3A C24A C30U C62U] | ≤ 0.5 |
| GUACCGUUGGCGUAAUGGUAACGAGUCUCCCUCUUAAGGAGAAGACUGCGGGUGCGAGUCCCGUACGGAACG [U3A C24A C34U U54G] | ≤ 0.5 |
| GUACCGUUGGCGUAAUGGUAACGGGUCUCCCUCCUAAGGAGAAGACUGCGGGUUCGAGUGCCGUACGGAACG [U3A C24G C60G] | 0.645 |
| GUAUCGUUGGCGUAAUGGUAACGCGUCUCCCUUCUAAGGAGAAGACUGCGGGUUCGAGUCACGUACGGAACG [U3A C4U C33U C61A] | ≤ 0.5 |
| GUACGGUUGGCGUAAUGGUAACGCGUCUGCCUCCUCAGGAGAAGACUGCGGGGUCGAGUCCCGUACGGAACG [U3A C5G C29G A36C U53G] | ≤ 0.5 |
| GUACUGUUGGCGUGAUGGUAACGCGUCUCCCUCGUAAGGAGACGACUGCGGGUUCGAGUCCCGUACGGAACG [U3A C5U A14G C34G A43C] | ≤ 0.5 |
| GUACCGUUGGAGUAAUGGUAACGCGUCUCCCUUCUAAGGAGAAGACUGCGGGUUCGAGUCCCGUACGGACCG [U3A C11A C33U A70C] | ≤ 0.5 |
| GUAGCGUUGGCGUAAUGGUAACGCGUCUCCCUCCUAAGGAAAAGACUGCGGGUUCGAGUCCCCUAAGGAACG [U3A C4G G41A G63C C66A] | 0.576 |
| GUAGCGUUGGCGUAAUGGUAACGCGUCUCCCUCCUAAGGAGGAGACUGCGGGUUCGAGUCCCGUACGGAACG [U3A C4G A42G] | ≤ 0.5 |
| GUACCGUUGGAGUAAUGGUAACGCGUCUCCCUCCUAAGGAGAAGACUGCGGGUUCGAGUCCCGUACGGCACG [U3A C11A A69C] | ≤ 0.5 |
| GUAUCGUAGACGUAAUGGUAGCGCGUCUCCCUCCUAAGGAGAAGACUGGGGGUUCGGGUCCCGUACUGAACG [U3A C4U U8A G10A A21G C49G A57G G67U] | 0.655 |
| GUACAGUUGGCGUAAUGGUAACGCGUCUCCCUCCUAAGGAGAAGCCUGCCGGUUCGAGUCCCGUACGGAACG [U3A C5A A45C G50C] | ≤ 0.5 |
